Data from article PMC5644278 (Alzheimer's & Dementia : Translational Research & Clinical …, 2016).

How the values were obtained:
[1] = tested on: healthy male subjects; assay: Eye movements; format: in vivo, human
[2] = tested on: Wistar rats; assay: 28-day intranasal toxicity study; format: in vivo
[3] = tested on: healthy male subjects; assay: Face encoding and recognition task, single dose; format: in vivo, human
Method in brief: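 Single intranasal dose in a double-dummy design (11 mg young males; 22 or 33 mg elderly males; 6 per dose) or nasal placebo. The face encoding and recognition task was done before dosing and 1 h 45 min after the nasal dose, in a quiet room, one subject per session. Each active group was compared with age-matched placebo by mixed-model ANOVA.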

[4] = Pharmacokinetics of Gln-1062 in female Wistar rats; format: in vivo
[5] = tested on: healthy male subjects; assay: VAS nausea, single dose; format: in vivo, human; conditions: healthy elderly males
[6] = tested on: healthy male subjects; assay: Adaptive tracking; format: in vivo, human
Method in brief: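 Healthy males got one intranasal spray dose in a double-dummy design with oral capsules: 11 mg for young subjects, 22 or 33 mg for elderly subjects, 6 per dose, with age-matched nasal placebo. NeuroCart tests were run twice before dosing, then at 1, 2, 3, 4, 5, 6, 8 and 10 h after, in a quiet room, one subject per session. Analysis was mixed-model ANOVA: treatment, time and treatment×time fixed, subject random, baseline as covariate.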

[7] = tested on: healthy male subjects; assay: Pharmaco-electroencephalography, single dose; format: in vivo, human
[8] = Plasma pharmacokinetics after single intranasal dose of Gln-1062; format: in vivo, human; conditions: over the Gln-1062 intranasal dose levels
[9] = tested on: healthy male subjects; assay: Treatment emergent adverse events, single dose study; format: in vivo, human; conditions: for Any event (treatment emerging adverse events) / Headache / Nasal discomfort / Rhinorrhea / Sneezing / Cold sweat or hyperhidrosis / Nausea / Vomiting / Diarrhea: number of subjects, percentage in parentheses
[10] = tested on: healthy male subjects; assay: Visual verbal learning test; format: in vivo, human
[11] = tested on: healthy male subjects; assay: Nasal examination; format: in vivo, human; conditions: Gln-1062 44-mg group
Method in brief: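 Nasal examination at screening, during the study period after one intranasal dose (44 mg; healthy elderly males, 6 active per cohort, double-dummy with oral capsules), and at follow-up about 1 week after dosing.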

[12] = Gln-1062 5.5 mg vs Placebo, healthy young males
[13] = Gln-1062 11 mg vs Placebo, healthy young males
[14] = Gln-1062 22 mg vs Placebo, healthy elderly males
[15] = Gln-1062 33 mg vs Placebo, healthy elderly males
[16] = Gln-1062 44 mg vs Placebo, healthy elderly males
[17] = Gln-1062 5.5 mg, healthy young males
[18] = Gln-1062 5.5 mg, healthy young subjects
[19] = Gln-1062 11 mg, healthy young males
[20] = Gln-1062 11 mg, healthy young subjects
[21] = Gln-1062 22 mg, healthy elderly males
[22] = Gln-1062 22 mg, healthy elderly subjects
[23] = Gln-1062 33 mg, healthy elderly males
[24] = Gln-1062 33 mg, healthy elderly subjects
[25] = Gln-1062 44 mg, healthy elderly males
[26] = Gln-1062 44 mg, healthy elderly subjects

## COc1ccc2c3c1O[C@H]1C[C@@H](OC(=O)c4ccccc4)C=C[C@@]31CCN(C)C2 [Gln-1062]
[1]; [12]
  Saccadic Inaccuracy: −1.56 (−2.77 to −0.35) P = .0157%
  Saccadic Peak Velocity: 9.90 (−17.50 to 37.30) P = .4465 deg/sec
[1]; [13]
  Saccadic Inaccuracy: −1.78 (−3.03 to −0.54) P = .0088%
  Saccadic Peak Velocity: 8.32 (−18.32 to 34.95) P = .5097 deg/sec
[1]; [14]
  Saccadic Inaccuracy: 0.24 (−1.01 to 1.48) P = .7005%
  Saccadic Peak Velocity: 26.92 (4.11 to 49.73) P = .0223 deg/sec
[1]; [15]
  Saccadic Inaccuracy: 0.08 (−1.14 to 1.30) P = .8970%
  Saccadic Peak Velocity: 0.92 (−21.84 to 23.68) P = .9349 deg/sec
[1]; [16]
  Saccadic Inaccuracy: −0.22 (−1.57 to 1.12) P = .7363%
  Saccadic Peak Velocity: 19.19 (−5.54 to 43.92) P = .1242 deg/sec
[2]; estimated from the rat NOAEL
  human equivalent dose: 48 mg
[2]; intranasal, 28-day, Wistar rats
  NOAEL: 5 mg/kg
[3]; [12]
  Face: number correct: −0.77 (−4.17 to 2.64) P = .6332
[3]; [13]
  Face: number correct: 4.54 (1.22 to 7.87) P = .0116
[3]; [14]
  Face: number correct: −2.58 (−7.22 to 2.06) P = .2642
[3]; [15]
  Face: number correct: −0.54 (.5.15 to 4.08) P = .8135
[3]; [16]
  Face: number correct: −1.63 (−6.30 to 3.05) P = .4822
[4]; 5.0 mg/kg Gln-1062 IN
  Brain-to-blood ratio (AUClast brain / AUClast blood): 8.1
[4]; 5.0 mg/kg Gln-1062 IV
  Brain-to-blood ratio (AUClast brain / AUClast blood): 18.40
[4]; 20.0 mg/kg Gln-1062 IN
  Brain-to-blood ratio (AUClast brain / AUClast blood): 10.2
[4]; blood, 5.0 mg/kg Gln-1062 IV
  AUClast: 528 ng·h/mL
  Cmax: 650 ng/mL
[4]; brain, 5.0 mg/kg Gln-1062 IV
  AUClast: 9717 ng·h/g
[5]
  peak of nausea (VAS nausea), time after administration: 4 h
[6]; [12]
  Adaptive tracking: 1.96 (−0.88 to 4.80) P = .1581%
[6]; [13]
  Adaptive tracking: 3.47 (0.52 to 6.42) P = .0247%
[6]; [14]
  Adaptive tracking: 0.64 (−1.06 to 2.35) P = .4474%
[6]; [15]
  Adaptive tracking: 1.79 (0.07 to 3.52) P = .0424%
[6]; [16]
  Adaptive tracking: 0.74 (−0.99 to 2.48) P = .3887%
[7]; [12]
  EEG Alpha Fz-Cz (uV): −13.2% (−30.5% to 8.5%) P = .1914
  EEG Alpha Pz-Oz (uV): −8.9% (−23.8% to 8.9%) P = .2782
[7]; [13]
  EEG Alpha Fz-Cz (uV): −0.8% (−19.5% to 22.1%) P = .9310
  EEG Alpha Pz-Oz (uV): −13.1% (−27.2% to 3.7%) P = .1086
[7]; [14]
  EEG Alpha Fz-Cz (uV): 7.8% (−7.0% to 25.1%) P = .3088
  EEG Alpha Pz-Oz (uV): 13.8% (−5.4% to 36.9%) P = .1633
[7]; [15]
  EEG Alpha Fz-Cz (uV): 21.5% (4.8% to 40.8%) P = .0116
  EEG Alpha Pz-Oz (uV): 19.7% (−0.2% to 43.6%) P = .0530
[7]; [16]
  EEG Alpha Fz-Cz (uV): −10.1% (−24.2% to 6.6%) P = .2121
  EEG Alpha Pz-Oz (uV): 2.1% (−16.3% to 24.5%) P = .8306
[8]
  Tmax: 15 to 45 min
  half-life: 66 to 168 min
[9]; [17]
  Any event (treatment emerging adverse events): 6 (100)
  Headache: 2 (33.3)
  Nasal discomfort: 6 (100)
  Rhinorrhea: 2 (33.3)
  Sneezing: 1 (16.7)
[9]; [18]
  Diarrhea, incidence: did not occur
  Vomiting, incidence: did not occur
[9]; Gln-1062 11 mg
  Cold sweat or hyperhidrosis, incidence: 16.7%
[9]; [19]
  Nausea, incidence: 16.7%
  Any event (treatment emerging adverse events): 6 (100)
  Cold sweat or hyperhidrosis: 1 (16.7)
  Headache: 2 (33.3)
  Nasal discomfort: 6 (100)
  Nausea: 1 (16.7)
  Rhinorrhea: 4 (66.7)
  Sneezing: 1 (16.7)
  Vomiting: 1 (16.7)
[9]; [20]
  Diarrhea, incidence: did not occur
  Vomiting, incidence: 16.7%
[9]; [21]
  Nausea, incidence: 16.7%
  Any event (treatment emerging adverse events): 5 (83.3)
  Diarrhea: 1 (16.7)
  Headache: 3 (50)
  Nasal discomfort: 4 (66.7)
  Nausea: 1 (16.7)
  Rhinorrhea: 2 (33.3)
  Sneezing: 1 (16.7)
[9]; [22]
  Diarrhea, incidence: 16.7%
  Vomiting, incidence: did not occur at all
[9]; [23]
  Any event (treatment emerging adverse events): 5 (83.3)
  Diarrhea: 1 (16.7)
  Headache: 2 (33.3)
  Nasal discomfort: 4 (66.7)
  Nausea: 3 (50)
  Rhinorrhea: 1 (16.7)
  Sneezing: 1 (16.7)
  Vomiting: 2 (33.3)
[9]; [24]
  Diarrhea, incidence: 16.7%
  Vomiting, incidence: 33.3%
[9]; Gln-1062 44 mg
  Cold sweat or hyperhidrosis, incidence: 50%
[9]; [25]
  Any event (treatment emerging adverse events): 5 (83.3)
  Cold sweat or hyperhidrosis: 3 (50)
  Diarrhea: 1 (16.7)
  Nasal discomfort: 3 (50)
  Nausea: 3 (50)
  Rhinorrhea: 3 (50)
  Sneezing: 3 (50)
  Vomiting: 2 (33.3)
[9]; [26]
  Diarrhea, incidence: 16.7%
  Vomiting, incidence: 33.3%
[9]; Gln-1062 at the highest dose levels (n = 3)
  Nausea, incidence: 50%
[9]; intranasal single dose
  single dose levels safe and well tolerated: up to 33 mg
[10]; [12]
  VVLT: delayed word recall (correct): 3.42 (−2.62 to 9.45) P = .2431
  VVLT: immediate word recall trial 1 (Word recall correct 1): 3.42 (−0.73 to 7.56) P = .0984
  VVLT: immediate word recall trial 2 (Word recall correct 2): 3.17 (−1.93 to 8.26) P = .2025
  VVLT: immediate word recall trial 3 (Word recall correct 3): 5.00 (−0.58 to 10.58) P = .0749
  VVLT: word recognition (Delayed word recognition correct): −0.15 (−8.05 to 7.75) P = .9674
[10]; [13]
  VVLT: delayed word recall (correct): 3.25 (−2.79 to 9.29) P = .2657
  VVLT: immediate word recall trial 1 (Word recall correct 1): 3.92 (−0.23 to 8.06) P = .0621
  VVLT: immediate word recall trial 2 (Word recall correct 2): 1.83 (−3.26 to 6.93) P = .4510
  VVLT: immediate word recall trial 3 (Word recall correct 3): 3.00 (−2.58 to 8.58) P = .2662
  VVLT: word recognition (Delayed word recognition correct): 1.45 (−6.45 to 9.35) P = .6939
[10]; [14]
  VVLT: delayed word recall (correct): −0.33 (−3.58 to 2.91) P = .8354
  VVLT: immediate word recall trial 1 (Word recall correct 1): 2.67 (0.17 to 5.16) P = .0367
  VVLT: immediate word recall trial 2 (Word recall correct 2): 3.50 (0.33 to 6.67) P = .0315
  VVLT: immediate word recall trial 3 (Word recall correct 3): 0.67 (−3.23 to 4.56) P = .7302
  VVLT: word recognition (Delayed word recognition correct): 0.87 (−4.09 to 5.82) P = .7231
[10]; [15]
  VVLT: delayed word recall (correct): −0.00 (−3.63 to 3.63) P = 1.0000
  VVLT: immediate word recall trial 1 (Word recall correct 1): 1.97 (−0.65 to 4.58) P = .1355
  VVLT: immediate word recall trial 2 (Word recall correct 2): 1.77 (−1.56 to 5.09) P = .2880
  VVLT: immediate word recall trial 3 (Word recall correct 3): 0.60 (−3.49 to 4.69) P = .7672
  VVLT: word recognition (Delayed word recognition correct): −0.67 (−6.45 to 5.12) P = .8153
[10]; [16]
  VVLT: delayed word recall (correct): −1.00 (−4.63 to 2.63) P = .5780
  VVLT: immediate word recall trial 1 (Word recall correct 1): 2.57 (−0.05 to 5.18) P = .0541
  VVLT: immediate word recall trial 2 (Word recall correct 2): 1.77 (−1.56 to 5.09) P = .2880
  VVLT: immediate word recall trial 3 (Word recall correct 3): 1.00 (−3.09 to 5.09) P = .6222
  VVLT: word recognition (Delayed word recognition correct): 2.17 (−3.11 to 7.45) P = .4083
[11]
  subjects with dry white plaques in the nostrils: three
